# Laboratory results taken from ChEMBL document CHEMBL1125834, “Synthesis and antirhinovirus activity of 8-substituted analogues of 6-(dimethylamino)-9-(4-methylbenzyl)-2-(trifluoromethyl)-9H-purine” (J Med Chem, 1991).
# pIC50: −log10 of the molar value.
# Tested on: rhinovirus A1B
# Test: (§1) Compound was tested for its inhibitory concentration against rhinovirus 1B through plaque-inhibition assay at 50 ug/disk using monolayers of M-HeLa cells
# Type: functional, organism-based, rhinovirus type 1b
# Settings: Rhinovirus A
# Method in brief: (§2)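 The 50% inhibitory concentration against rhinovirus serotype 1B was measured in M-HeLa cells, with plaque-reduction run as described previously. 4',6-Dichloroflavan was run alongside as the reference.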
row,pIC50,Structure (SMILES)
1,7.52,Cc1ccc(Cn2cnc3c(N(C)C)nc(C(F)(F)F)nc32)cc1
2,4.82,Cc1ccc(Cn2c(=O)n(C)c3c(N(C)C)nc(C(F)(F)F)nc32)cc1
3,5.85,Cc1ccc(Cn2c(Br)nc3c(N(C)C)nc(C(F)(F)F)nc32)cc1
4,4.70,Cc1ccc(Cn2c(S)nc3c(N(C)C)nc(C(F)(F)F)nc32)cc1
5,5.07,Cc1ccc(Cn2c(NCCO)nc3c(N(C)C)nc(C(F)(F)F)nc32)cc1
6,6.44,Cc1ccc(Cn2c(N)nc3c(N(C)C)nc(C(F)(F)F)nc32)cc1
7,5.54,CNc1nc2c(N(C)C)nc(C(F)(F)F)nc2n1Cc1ccc(C)cc1

# Tested on: rhinovirus A1B
# Test: Compound at 40 uM was tested for its percentage inhibitory concentration against rhinovirus 1B through plaque-inhibition assay at 50 ug/disk using monolayers of M-HeLa cells
# Type: functional, rhinovirus type 1b
# Settings: not given
row,Structure (SMILES),Inhibition [%]
1,Cc1ccc(Cn2c(NCc3ccccc3)nc3c(N(C)C)nc(C(F)(F)F)nc32)cc1,20
2,Cc1ccc(Cn2c(S(C)(=O)=O)nc3c(N(C)C)nc(C(F)(F)F)nc32)cc1,37
3,CC(=O)Nc1nc2c(N(C)C)nc(C(F)(F)F)nc2n1Cc1ccc(C)cc1,22
4,Cc1ccc(Cn2c([S+](C)[O-])nc3c(N(C)C)nc(C(F)(F)F)nc32)cc1 (stereo not given),27
5,Cc1ccc(Cn2c(O)nc3c(N(C)C)nc(C(F)(F)F)nc32)cc1,25

# Tested on: rhinovirus A1B
# Test: Compound at 8 uM was tested for its percentage inhibitory concentration against rhinovirus 1B through plaque-inhibition assay at 50 ug/disk using monolayers of M-HeLa cells
# Type: functional, rhinovirus type 1b
# Settings: not given
row,Structure (SMILES),Inhibition [%]
1,Cc1ccc(Cn2c(N(C)C)nc3c(N(C)C)nc(C(F)(F)F)nc32)cc1,40

# Tested on: rhinovirus A1B
# Test: as §1
# Type: functional, rhinovirus type 1b
# Settings: Rhinovirus A
# Method in brief: as §2
row,Structure (SMILES),inhibition at 50 µg/disc [%]
1,CSc1nc2c(N(C)C)nc(C(F)(F)F)nc2n1Cc1ccc(C)cc1,15

# Tested on: rhinovirus A1B
# Test: Compound was tested for its percentage inhibitory concentration through plaque-inhibition assay at 50 microg per disk using monolayers of M-HeLa cells.
# Type: functional, rhinovirus type 1b
# Settings: Rhinovirus A
row,Structure (SMILES),inhibition at 50 µg/disc [%]
1,Cc1ccc(Cn2c(SCc3ccccc3)nc3c(N(C)C)nc(C(F)(F)F)nc32)cc1,25
